ChEMBL document CHEMBL1687800, “Emergence of metallo-β-lactamase NDM-1-producing multidrug-resistant Escherichia coli in Australia” (2010)
≈ marks a conversion by molar mass, not a printed value.

What was measured:
Type in all cases: functional
Escherichia coli [1] = assay: Antibacterial activity against Escherichia coli TOP10
Summary of the method: (§1)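 MICs of β-lactams read by Etest on Mueller-Hinton agar plates incubated at 37°C, with susceptibility categories assigned according to CLSI guidelines. Strains tested were a clinical urine isolate (E. coli 271), E. coli TOP10 carrying recombinant plasmid p271A expressing NDM-1, and the TOP10 reference strain.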

Escherichia coli [2] = assay: Antibacterial activity against Escherichia coli TOP10 expressing metallo-beta-lactamase NDM-1; summary of the method: as §1
Escherichia coli [3] = assay: Antibacterial activity against Escherichia coli isolate 271; summary of the method: as §1

SMILES | MIC (Escherichia coli [1]) [µg/mL] | MIC (Escherichia coli [2]) [µg/mL] | MIC (Escherichia coli [3]) [µg/mL]
CC1(C)S[C@@H]2[C@H](NC(=O)[C@H](N)c3ccc(O)cc3)C(=O)N2[C@H]1C(=O)O [AMOXICILLIN] | 4 (≈ 10.9 µM) | > 512 | > 512
C[C@H]1[C@H](NC(=O)/C(=N\OC(C)(C)C(=O)O)c2csc(N)n2)C(=O)N1S(=O)(=O)O [AZTREONAM] |  | 0.25 (≈ 0.574 µM) | 64 (≈ 147 µM)
CO/N=C(\C(=O)N[C@@H]1C(=O)N2C(C(=O)[O-])=C(C[N+]3(C)CCCC3)CS[C@H]12)c1csc(N)n1 [CEFEPIME] |  | 16 (≈ 33.3 µM) | 64 (≈ 133 µM)
CO/N=C(\C(=O)N[C@@H]1C(=O)N2C(C(=O)O)=C(COC(C)=O)CS[C@H]12)c1csc(N)n1 [CEFOTAXIME] | 0.12 (≈ 0.263 µM) | 256 (≈ 562 µM) | 512 (≈ 1120 µM)
CO[C@@]1(NC(=O)Cc2cccs2)C(=O)N2C(C(=O)O)=C(COC(N)=O)CS[C@@H]21 [CEFOXITIN] | 4 (≈ 9.36 µM) | 256 (≈ 599 µM) | 512 (≈ 1200 µM)
CC(C)(O/N=C(\C(=O)N[C@@H]1C(=O)N2C(C(=O)[O-])=C(C[n+]3ccccc3)CS[C@H]12)c1csc(N)n1)C(=O)O [CEFTAZIDIME] | 0.06 (≈ 0.11 µM) | 128 (≈ 234 µM) | 256 (≈ 468 µM)
C[C@@H](O)[C@H]1C(=O)N2C(C(=O)O)=C(S[C@@H]3CN[C@H](C(=O)Nc4cccc(C(=O)O)c4)C3)[C@H](C)[C@H]12 [ERTAPENEM] | 0.06 (≈ 0.126 µM) | 3 (≈ 6.31 µM) | 32 (≈ 67.3 µM)
C[C@@H](O)[C@H]1C(=O)N2C(C(=O)O)=C(SCCNC=N)C[C@H]12 [IMIPENEM ANHYDROUS] |  | 4 (≈ 13.4 µM) | 6 (≈ 20 µM)
C[C@@H](O)[C@H]1C(=O)N2C(C(=O)O)=C(S[C@@H]3CN[C@H](C(=O)N(C)C)C3)[C@H](C)[C@H]12 [MEROPENEM] | 0.06 (≈ 0.156 µM) | 3 (≈ 7.82 µM) | 16 (≈ 41.7 µM)
CCN1CCN(C(=O)N[C@@H](C(=O)N[C@@H]2C(=O)N3[C@@H]2SC(C)(C)[C@@H]3C(=O)O)c2ccccc2)C(=O)C1=O [PIPERACILLIN] | 1 (≈ 1.93 µM) | 512 (≈ 989 µM) | > 512
CC1(C)S[C@@H]2[C@H](NC(=O)[C@H](C(=O)O)c3ccsc3)C(=O)N2[C@H]1C(=O)O [TICARCILLIN] | 4 (≈ 10.4 µM) | > 512 | > 512
